According to publication PMC3817326 (British Journal of Cancer, 2013):

Columns and labels:
[1] = system: caspase 3/7 activity in HCT-116 cells; experiment: Caspase 3/7 assay; assay type: cell-based, human; conditions: 24 h
Summary of the method: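 Treated cells were transferred to opaque plates and incubated 1 h with a luminogenic caspase 3/7 reagent. Luminescence on a microplate counter gave caspase 3/7 activity, normalised to protein content.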

[2] = system: caco-2 monolayers; experiment: Transwell permeability assay across caco-2 monolayers; assay type: in vitro ADME, human; conditions: compounds tested at 10 μM
Summary of the method: (§1)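 Caco-2 monolayers in transwells were used to measure apical-to-basal absorption (PappA–B) and basal-to-apical secretion (PappB–A). Efflux ratio was calculated as PappB–A/PappA–B. Runs were made with or without ABC transporter inhibitors (FTC for ABCG2, verapamil for ABCB1), with vinblastine as an ABCB1 reference substrate.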

[3] = system: A2780^AD cells, overexpressing ABCB1; experiment: Growth inhibition in doxorubicin-resistant A2780AD cells vs parental A2780; assay type: cell-based
[4] = Transwell permeability assay across caco-2 monolayers; assay type: in vitro ADME, human; conditions: human, Caco-2
Summary of the method: as §1

[5] = Metabolic stability in mouse S9 fractions; assay type: in vitro ADME; conditions: 60 min incubation with NADPH and mouse S9 fractions
[6] = system: Ki-67; conditions: after 5 days of treatment; ref Li et al, 2012; cited from earlier work

SMILES: CC(C)c1cnn2c(NCc3ccccc3)cc(NCCCCCCN)nc12 [BS-181]
- Caspase 3/7 activity [1]: only at the highest concentration tested
- Permeability PappA–B across caco-2 cells [2]: poorly absorbed
- Potency in A2780^AD cells compared with parental A2780 [3]: equipotent

SMILES: CC[C@]1(O)C[C@@H]2CN(CCc3c([nH]c4ccccc34)[C@@](C(=O)OC)(c3cc4c(cc3OC)N(C)[C@H]3[C@@](O)(C(=O)OC)[C@H](OC(C)=O)[C@]5(CC)C=CCN6CC[C@]43[C@@H]65)C2)C1 [vinblastine]
- efflux ratio at 10 μM [4]: 8

SMILES: CC[C@H](CO)Nc1nc(NCc2ccccc2)c2ncn(C(C)C)c2n1 [roscovitine]
- Parent compound remaining [5]: < 10%

SMILES: CO[C@H]1C[C@@H]2CC[C@@H](C)[C@@](O)(O2)C(=O)C(=O)N2CCCC[C@H]2C(=O)O[C@H]([C@H](C)C[C@@H]2CC[C@@H](OCCO)[C@H](OC)C2)CC(=O)[C@H](C)/C=C(\C)[C@@H](O)[C@@H](OC)C(=O)[C@H](C)C[C@H](C)/C=C/C=C/C=C/1C [everolimus]
- Decrease in Ki-67 [6]: 1.6 fold
